Converted amounts (≈) assume the structure as drawn. The source made the active and inactive calls. The rule behind the calls is not given here.
What was measured:
[1] = system: Trichophyton mentagrophytes; test: Fungicidal activity against Trichophyton mentagrophytes clinical isolate after 48 hrs by broth dilution method; type: functional
How it was run: (§1)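 Broth dilution in chemically defined medium, with serial dilutions spanning 0.32 to 0.005 µmol/ml. Dermatophyte plates were read after 48 h at 30 °C.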

[2] = system: Trichophyton mentagrophytes; test: Fungistatic activity against Trichophyton mentagrophytes clinical isolate after 48 hrs by broth dilution method; type: functional; how it was run: as §1
[3] = system: Cavia porcellus; test: Toxicity in guinea pig skin assessed as erythema administered topically bid measured on day 6; type: organism-based; settings: in vivo, topical_or_ocular
How it was run: (§2)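 Intact or abraded skin of uninfected guinea pigs was treated topically with 1.0% w/v compound. The vehicle was either a solution of propylene glycol (20%), 70% sorbitol (3%) and ethanol (78%) or a petrolatum ointment. Skin was scored for erythema and scaling up to day 6, against vehicle-treated controls.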

[4] = system: Cavia porcellus; test: Toxicity in guinea pig skin assessed as scaling administered topically bid measured on day 6; type: organism-based; settings: in vivo, topical_or_ocular; how it was run: as §2
[5] = system: Trichophyton mentagrophytes; test: Antifungal activity against Trichophyton mentagrophytes infected in guinea pig assessed as cure rate of dermal infection at nonirritating dose administered topically bid started on day 3 post infection continued for 8 days measured every other day through day 14 relative to vehicle-treated control; type: functional, organism-based
How it was run: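 Guinea pig T. mentagrophytes skin infection model, treated topically. Compounds were given at non-irritating concentrations, either as a w/v solution in propylene glycol (20%), 70% sorbitol (3%) and ethanol (78%) or in a petrolatum ointment. Treated animals were compared with infected, vehicle-only controls.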

[6] = system: Cavia porcellus; test: Toxicity in guinea pig assessed as skin irritation administered topically bid measured on day 6; type: organism-based; settings: in vivo, topical_or_ocular; how it was run: as §2
[7] = Trichophyton mentagrophytes, 48 h, read-out: MIC

SMILES	MIC [2, 7] [µM]	MIC [2] [µM]	MLC [1] [µM]	Activity [3]	Activity [4]	Activity [5]	Activity [6]
CCCCCCCNc1cc(C)nc2ccnn12	40 (≈ 9.85 µg/mL)		320 (≈ 78.8 µg/mL)				
Cc1cc(NCc2ccc(Cl)cc2Cl)n2nccc2n1	40 (≈ 12.3 µg/mL)		>320				
CCCCCCCCNc1cc(C)nc2ccnn12 [listing 2 of 2 here]						inactive	
Cc1cc(NCC(=O)O)n2nccc2n1	> 320		>320				
Cc1cc(NCCCN2CCOCC2)n2nccc2n1.Cl	> 320		320				
CCCCCCNc1cc(C)nc2ccnn12	40 (≈ 9.29 µg/mL)		320 (≈ 74.3 µg/mL)				
CCCCCCCCNc1cc(C(=O)OCC)nc2ccnn12	320 (≈ 102 µg/mL)		>320				
CCCCCCCCNc1cc(C)nc2c(C(=O)OCC)cnn12	320 (≈ 106 µg/mL)		>320				
CCCCCCCCCCNc1cc(Cl)nc2ccnn12	> 320		>320				
CCCNc1cc(C)nc2c(Br)cnn12	80 (≈ 21.5 µg/mL)		320 (≈ 86.1 µg/mL)				
CCCCCCCCCCNc1cc(C)nc2ccnn12	40 (≈ 11.5 µg/mL)		>320				
Cc1cc(N2CCCCC2)n2nccc2n1	> 320		>320				
CCCCCCCCNc1cc(C)nc2ccnn12.Cl		20	160	Toxic	Toxic		
CCCCCCCCNc1c(C)c(Cl)nc2ccnn12	> 320		>320				
CCN(CC)c1cc(C)nc2ccnn12	> 320		>320				

Further compounds by falling MIC [2, 7], results first:

MIC [2, 7] [µM]	MIC [2] [µM]	SMILES	MLC [1] [µM]	Activity [3]	Activity [4]	Activity [5]	Activity [6]
20 (≈ 5.21 µg/mL)		CCCCCCCCNc1cc(C)nc2ccnn12 [listing 1 of 2 here]	160 (≈ 41.7 µg/mL)	Toxic	Toxic		
20 (≈ 5.77 µg/mL)		CCCCCCCCNc1cc(C(C)C)nc2ccnn12	>320				
20 (≈ 5.55 µg/mL)		CCCCCCCCSc1cc(C)nc2ccnn12	160 (≈ 44.4 µg/mL)				Toxic
20 (≈ 5.62 µg/mL)		CCCCCCCCNc1cc(Cl)nc2ccnn12	320 (≈ 89.9 µg/mL)				
10 (≈ 2.74 µg/mL)		CCCCCCCCNc1c(C)c(C)nc2ccnn12	>320				
10		CCCCCCCCNc1ccnc2ccnn12.Cl	80	Toxic	Toxic	inactive	
10 (≈ 4.78 µg/mL)		CCCCCCCC/C=C/CCCCCCCCNc1cc(C)nc2c(Br)cnn12	20 (≈ 9.55 µg/mL)			Active	
5 (≈ 1.99 µg/mL)		CCCCCCCC/C=C/CCCCCCCCNc1cc(C)nc2ccnn12	10 (≈ 3.99 µg/mL)	Toxic	Toxic	inactive	

Reference: ChEMBL document CHEMBL3244428, “Synthesis and antifungal properties of certain 7-alkylaminopyrazolo[1,5-a]pyrimidines” (J Med Chem, 1977)
